Measured values from different studies.
Compare with care: the assays were run in different laboratories.
Observed: cell growth or viability

Compound	cell line	method	tested at	time	viability [%]
CC(=NNC(=O)c1cccnc1)c1ccc(Nc2nnc(-c3ccc(Cl)cc3)c3ccccc23)cc1	HepG2	MTT	5 µM	24 h	3.2
CC(C)(C)c1cnc(CSc2cnc(NC(=O)C3CCN(C(=O)COCCOCCSc4cccc5c4C(=O)N(C4CCC(=O)NC4=O)C5=O)CC3)s2)o1 (stereo not drawn)	HH	CCK-8	0.2 µM		94.2
CCOC(=O)c1nn(-c2cccc(Cl)c2)/c(=N/N=C(\C)c2ccc(NC(=O)c3ccccc3)cc2)s1	HepG2	MTT	2.5 µM		2.82
CC(=NNC(=O)c1ccccc1Cl)c1ccc(Nc2nnc(-c3ccc(Cl)cc3)c3ccccc23)cc1	HepG2	MTT	0.625 µM	24 h	28.3
CC(C)(C)c1cnc(CSc2cnc(NC(=O)C3CCN(CCCCCCCCSc4cccc5c4C(=O)N(C4CCC(=O)NC4=O)C5=O)CC3)s2)o1 (stereo not drawn)	HH	CCK-8	50 nM		92.6
CC(=NNC(=O)c1ccc(N)cc1)c1ccc(Nc2nnc(-c3ccc(Cl)cc3)c3ccccc23)cc1	HepG2	MTT	0.625 µM	24 h	91.5
CC(=O)Nc1ccc(/C(C)=N/N=c2\sc(C(C)=O)nn2-c2ccc(C)cc2)cc1	HepG2	MTT	0.625 µM		99.8
CC(=NNC(=O)COc1ccc2c(C)c(Cc3ccccc3)c(=O)oc2c1C)c1ccc(Br)cc1	HepG2	MTT	0.4 µg/mL		58
CCOC(=O)c1nn(-c2cccc(Cl)c2)/c(=N/N=C(\C)c2ccc(NC(=O)c3ccc(Cl)cc3)cc2)s1	HepG2	MTT	2.5 µM		2.86
CC(C)(C)c1cnc(CSc2cnc(NC(=O)C3CCN(C(=O)CCCSc4cccc5c4C(=O)N(C4CCC(=O)NC4=O)C5=O)CC3)s2)o1 (stereo not drawn)	HH	CCK-8	10 nM		99.7
CC(=O)c1nn(-c2ccc(C)cc2)/c(=N/N=C(\C)c2ccc(NC(=O)c3ccccc3)cc2)s1	HepG2	MTT	78 nM		73.6
O=C(Nc1ccc(Oc2nnc(-c3ccc(Cl)cc3)c3ccccc23)cc1)c1cccc([N+](=O)[O-])c1	HepG2	MTT	10 µM	24 h	6.17
CC(=O)c1nn(-c2ccccc2Cl)/c(=N/N=C(\C)c2ccc(NC(=O)c3ccccc3)cc2)s1	HepG2	MTT	10 µM		6.13
O=C(C=Cc1ccccc1)Nc1ccc(Oc2nnc(-c3ccc(Cl)cc3)c3ccccc23)cc1	HepG2	MTT	10 µM	24 h	2.63
CC(C)(C)c1cnc(CSc2cnc(NC(=O)C3CCN(CCCCCSc4cccc5c4CN(C4CCC(=O)NC4=O)C5=O)CC3)s2)o1 (stereo not drawn)	HH	CCK-8	50 nM		97.6
